Compound activity as filed in PubChem BioAssay.
Lipid droplet – inhibitors of hepatocyte lipid droplet formation, primary screen, imaging, high-throughput imaging, BODIPY stain. 240,000 compounds, 0.4% hits. AML12 mouse hepatocytes, oleate lipid droplets. inhibition, % at 6.5 µM;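 active means lipid droplet intensity inhibited by at least 50%, with more than 500 cells counted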
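Test system: AML12 hepatocytes (mouse); reagent: oleate loading, 100 µM; dosing: one dose, 6.5 µM compound; incubation: overnight exposure; signal: fluorescence imaging, 20x objective, two fields per well; read-out basis: % inhibition of corrected integrated BODIPY droplet signal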
GC-A act – GC-A stimulated cGMP production enhancers – HEK293 GC-A cells, cGMP TR-FRET, EC30 ANP, primary screen. 0% at EC30 ANP, 100% saturating ANP. 370,000 compounds, 0.14% hits. Atrial natriuretic peptide receptor 1 (Homo sapiens), P16066. activation, % at 10 µM; in the data active means activation above about 40%
aDG glyco act – activators of alpha-DG glycosylation, primary screen, uHTS, Pro5-aDG cells, AlphaScreen | 360,000 compounds, 0.22% hits | alpha-DG glycosylation AlphaScreen (IIH6); 0% Pro5, 100% B10-LARGE cell signal | activation, % at 10 µM | AID 624168, 2012;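 active means activation of at least 8% versus controls, or a plate z-score of at least 8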;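 further: Pro5 are CHO cells carrying HIG-tagged alpha-DG that lacks glycosylation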
GASC-1 inh – inhibitors of GASC-1 histone demethylase, primary screen, biochemical, fluorescence, DELFIA europium. GST-JMJD2C(1-420) H3K9me3 demethylation. inhibition, % at 2.35 µM. 330,000 compounds, 0.069% hits;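 active means more than half of a compound's replicate wells show inhibition beyond 50%, single wells judged on their own value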;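 further: signal counts dimethyl H3K9 product captured on neutravidin plate; 0% = median of DMSO wells and 100% = 0.3 times that DMSO median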
GC-B act – human GC-B receptor activators, primary screen, HEK293 GC-B cells, cGMP TR-FRET, EC30 CNP | activation, % at 10 µM | AID 1920062, 2024 | 370,000 compounds, 0.11% hits | 0% at EC30 CNP, 100% saturating CNP;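 active means activation at 10 µM reaching about 35% in either raw or pattern-adjusted values, limit read from the data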
NR3A LBD binder – binders of NR3A ligand-binding domain, primary screen, biophysical, differential scanning fluorimetry, uHTS | 340,000 compounds, 2.5% hits | Tm shift relative to glycine control, % at 25 µM | Glutamate receptor ionotropic, NMDA 3A (GRIN3A) ligand-binding domain | AID 1259313, 2017 | NR3A LBD differential scanning fluorimetry, Tm shift; 0% = protein alone, 100% = glycine-bound protein;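 active means melting temperature shift of at least 10% of the positive control shift, at one fixed dose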
An asterisk follows results filed as active; ? = inconclusive; / = no result given. Only some compounds are listed: those with a hit (about 3% of all), similar ones and a draw of the others.

SMILES	Lipid droplet	GC-A act	aDG glyco act	GASC-1 inh	GC-B act	NR3A LBD binder
Cc1cccc(S(=O)(=O)N[C@@H]2CC[C@@H](CCNS(=O)(=O)c3ccccc3F)O[C@@H]2CO)c1	/	2.1	-0.1	/	3.2	/
COc1cc(C(=O)O)ccc1OCC(=O)N1CCOCC1	/	7.0	1.8	10.5	-3.8	3.9
C[C@H](O)[C@@H]1CN2CCc3ccc(-c4ccc5c(c4)OCO5)cc3[C@@H]2C[C@@H]1N(C)C(=O)NC1CCCCC1	/	-1.0	/	/	-3.4	/
Cc1nc(NC(=O)/C=C/c2ccccc2)sc1C(=O)Nc1ccccc1Cl	/	0.8	0.1	0.6	-5.0	-0.5
O=C(OCc1csc(-c2ccccc2)n1)c1ccc(O)cc1	-5.2	-2.7	0.0	-4.5	5.0	20.5*
Cc1ccc(S(=O)(=O)Nc2ccc(N=Nc3ccc(O)cc3)cc2)cc1	17.3	-5.2	0.2	-2.7	-1.8	14.0*
COC(=O)c1ccc(NC(=O)CN2CCOCC2)cc1	/	-0.3	0.0	16.3	0.7	12.7*
Cc1ccc(C(=O)N/N=C/c2ccc(-c3cccc(Cl)c3)o2)cn1	2.9	-7.1	0.0	3.6	-15.2	0.0
Nc1[nH]n(-c2ccccc2)c(=O)c1N=Nc1ccc2ncsc2c1	0.0	-1.8	-0.5	24.0	-6.3	13.8*
CC(=C\c1ccccc1)/C=C1/SC(=S)N(CCCC(=O)O)C1=O	3.5	-1.3	0.2	-0.2	-4.5	-1.6
COc1ccc(CCC(=O)Nc2cccc(Cl)c2)cc1	-14.7	-13.7	0.0	-17.3	-6.9	-2.0
O=C1CCC[C@H]2CC3(CC[C@]24CCCN14)OCCO3	/	-0.9	/	/	1.3	/
Cc1[nH]n(C(N)=S)c(=O)c1N=Nc1cc(-c2ccc(Br)cc2)[nH]n1	13.0	31.8	-0.4	-2.6	-11.5	24.2*
Cc1cc(Nc2ccc(Br)cc2)nc(-c2ccccc2O)n1	6.6	8.3	0.0	-4.6	-1.2	29.4*
S=C(NCCN1CCOCC1)Nc1ccc(Cl)cc1Cl	4.4	-6.4	0.3	-2.2	1.6	11.6*
Cc1cc(N/N=C/c2ccc(F)cc2)nc(NCc2ccccc2)n1	0.8	2.1	0.3	-6.3	-0.1	35.2*
C=CCCN1[C@@H](Cc2ccccc2)COc2ccccc2S1(=O)=O	/	-4.8	/	/	-3.6	/
Cc1cc(C)c(C#N)c(SCCS(=O)(=O)Cc2ccc(Cl)cc2)n1	/	4.7	0.0	4.3	-17.3	18.0*
Cn1c(SCC(=O)Nc2ccc(C(N)=O)cc2)nnc1-c1cccs1	-0.4	1.9	0.2	-0.8	-4.1	-1.5
CCc1ccccc1-n1c(SCC(=O)NC)nnc1-c1ccco1	4.8	-0.9	-0.1	40.1	-0.9	1.6
Cc1ccc(-c2c(C(=O)O)c(C(=O)O)c3n2CSC3)cc1	-5.3	2.3	-0.1	-17.2	7.0	0.2
COc1cc(NC(=O)c2ccc(-c3cccc(F)c3)o2)ccc1NC(=O)c1ccccc1Cl	/	2.3	0.7	/	-4.8	23.2*
Cc1onc(-c2ccccc2)c1C(=O)N[C@@H]1C(=O)N2C1SC(C)(C)[C@@H]2C(=O)O (stereo partly specified)	/	1.3	-0.2	/	1.3	-1.1
CCOC(=O)Cc1cc(=O)n2[nH]c(C)c(-c3ccc(OC)cc3)c2n1	-12.5	49.4*	-0.1	1.4	50.8*	-1.3
Cc1cc(O)c(/C=N/Nc2ccc(Cl)cc2)c(=O)o1	/	-5.3	6.5*	3.9	-5.6	-7.5
SMILES	Lipid droplet	GC-A act	aDG glyco act	GASC-1 inh	GC-B act	NR3A LBD binder
COc1cc2c(cc1NC(=S)Nc1cccc(C(F)(F)F)c1)oc1ccccc12	4.7	-2.1	-0.2	-23.4	-2.8	29.2*
COc1cc([C@H]2c3[nH]c4ccccc4c3C[C@H]3C(=O)N4[C@@H](c5cc(OC)c(OC)c(OC)c5)c5[nH]c6ccccc6c5C[C@H]4C(=O)N23)cc(OC)c1OC	44.2	/	-0.7	?	/	-2.6
CCc1ccc(NC(=O)Nc2cccc(OC)c2)cc1	-4.4	0.8	1.1	3.3	-0.1	4.4
Cc1nnn(-c2nonc2N)c1C(=O)N/N=C/c1ccccc1O	-12.2	1.5	0.3	-1.1	0.5	29.9*
Cc1cc(C)cc(-n2c(C)cc(/C=C3\C(=N)N4N=C(CC(C)C)SC4=NC3=O)c2C)c1	-16.8	0.4	0.0	14.2	-2.5	-4.8
Cc1ccc2[nH]c(=O)c(CN(CC3CCCO3)C(=S)NCc3ccco3)cc2c1 (stereo unspecified)	10.5	-5.7	0.2	2.8	2.5	13.1*
Cc1[nH]n(-c2ccccc2)c(=O)c1C1(C(F)(F)F)C(=O)N(c2ccccc2)C2=C1C(=O)CC(C)(C)C2 (stereo unspecified)	3.8	-0.2	-0.1	12.4	-0.2	12.7*
Cc1nn2c(N3CCN(C4CCCC4)CC3)cc(C(C)(C)C)nc2c1-c1ccccc1	-1.7	1.6	0.2	-0.9	-2.5	12.7*
CCOC(=O)CCC(=O)Nc1ccc(S(=O)(=O)N2CCc3ccccc32)cc1	-3.9	-11.6	0.0	-4.3	-6.4	-4.5
Cc1cc(C)c(S(=O)(=O)N2CCN(c3ccccn3)CC2)c(C)c1	/	-3.8	0.1	/	-8.1	3.4
Cc1cccc2c(N=Nc3ccc(S(=O)(=O)Nc4cccc(Cl)c4)cc3[N+](=O)[O-])c(O)[nH]c12	7.8	-10.8	-0.4	12.7	-1.6	13.0*
O=C(Nc1ccc2c(c1)Cc1ccccc1-2)c1ccco1	/	-4.3	0.9	5.1	-9.3	22.0*
COc1ccc(NS(=O)(=O)c2ccc3oc(SCc4ccc(F)cc4)nc3c2)cc1	-1.2	-3.9	2.8	-4.4	-5.8	12.6*
N#CCC[C@H]1CC[C@]2(CCCN(Cc3cccc4ccccc34)C2)O1	/	-3.6	/	/	-3.6	/
Cc1cc(C)c2[nH]c(=O)c(CN(CC3CCCO3)C(=S)NCc3ccco3)cc2c1 (stereo unspecified)	9.7	3.6	0.1	-7.2	-1.4	2.2
CCN1CCCCC(NC(=O)c2ccccc2)C1=O (stereo unspecified)	/	2.6	/	/	6.5	/
O=C(NCc1ccco1)c1ccc(Cl)c(S(=O)(=O)Nc2ccccc2)c1	-7.5	4.5	-0.4	12.4	-0.2	2.7
NC(=O)c1ncn([C@@H]2O[C@H](C(=O)Nc3ccc(C(=O)N4CCCCC4)cc3)[C@@H](O)[C@H]2O)n1	/	-2.2	/	/	7.4	/
